Test results reported in ChEMBL document CHEMBL1144433, “1-Amino-1,2,3,4-tetrahydronaphthalene-2-carboxylic acid as a Tic mimetic: application in the synthesis of potent human melanocortin-4 receptor selective agonists” (Bioorg Med Chem Lett, 2005).

Legend:
[1] = biological target: Melanocyte-stimulating hormone receptor (Homo sapiens, UniProt Q01726); assay: Concentration required for 50% inhibition by displacement of [125I]NDP-alpha-MSH of human MC1R expressed in CHO cells; assay type: cell-based
Chain of Melanocyte-stimulating hormone receptor (Q01726 whole entry): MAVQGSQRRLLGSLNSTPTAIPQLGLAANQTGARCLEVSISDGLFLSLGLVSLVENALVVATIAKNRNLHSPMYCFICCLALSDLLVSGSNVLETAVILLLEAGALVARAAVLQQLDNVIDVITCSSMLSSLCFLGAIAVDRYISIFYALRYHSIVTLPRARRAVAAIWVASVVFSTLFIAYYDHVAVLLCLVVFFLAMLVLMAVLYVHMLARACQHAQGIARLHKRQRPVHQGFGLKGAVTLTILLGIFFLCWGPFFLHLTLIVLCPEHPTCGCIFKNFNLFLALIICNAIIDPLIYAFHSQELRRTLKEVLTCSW

Melanocortin receptor 3 = Melanocortin receptor 3 (Homo sapiens, UniProt P41968); assay: Concentration required for 50% inhibition by displacement of [125I]NDP-alpha-MSH of human MC3R expressed in CHO cells; assay type: cell-based
Chain of Melanocortin receptor 3 (P41968 whole entry): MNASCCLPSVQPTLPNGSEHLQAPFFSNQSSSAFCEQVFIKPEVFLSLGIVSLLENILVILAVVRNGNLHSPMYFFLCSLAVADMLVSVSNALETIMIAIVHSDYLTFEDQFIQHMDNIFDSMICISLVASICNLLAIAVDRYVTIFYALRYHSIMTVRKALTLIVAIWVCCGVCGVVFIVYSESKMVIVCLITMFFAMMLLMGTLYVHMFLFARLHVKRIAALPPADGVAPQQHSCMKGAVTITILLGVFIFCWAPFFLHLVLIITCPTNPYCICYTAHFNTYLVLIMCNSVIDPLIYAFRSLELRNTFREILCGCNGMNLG

Melanocortin receptor 4 = Melanocortin receptor 4 (Homo sapiens, UniProt P32245); assay: Concentration required for 50% inhibition by displacement of [125I]NDP-alpha-MSH of human MC4R expressed in CHO cells; assay type: cell-based
Chain of Melanocortin receptor 4 (P32245 whole entry): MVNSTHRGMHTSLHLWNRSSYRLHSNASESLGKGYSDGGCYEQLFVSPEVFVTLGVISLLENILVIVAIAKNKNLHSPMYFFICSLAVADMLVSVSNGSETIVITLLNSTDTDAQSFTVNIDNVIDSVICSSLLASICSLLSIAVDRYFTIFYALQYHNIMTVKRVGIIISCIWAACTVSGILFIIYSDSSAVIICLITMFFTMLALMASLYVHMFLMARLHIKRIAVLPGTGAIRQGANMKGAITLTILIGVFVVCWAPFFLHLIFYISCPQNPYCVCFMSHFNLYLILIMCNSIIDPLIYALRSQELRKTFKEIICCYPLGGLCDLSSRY
In short: (§1)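 Competition binding against [125I]-NDP-α-MSH at human melanocortin receptors expressed in CHO cells. Values are means ± standard error from at least three determinations.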

Melanocortin receptor 5 = Melanocortin receptor 5 (Homo sapiens, UniProt P33032); assay: Concentration required for 50% inhibition by displacement of [125I]NDP-alpha-MSH of human MC5R expressed in CHO cells; assay type: cell-based; in short: as §1
Chain of Melanocortin receptor 5 (P33032 whole entry): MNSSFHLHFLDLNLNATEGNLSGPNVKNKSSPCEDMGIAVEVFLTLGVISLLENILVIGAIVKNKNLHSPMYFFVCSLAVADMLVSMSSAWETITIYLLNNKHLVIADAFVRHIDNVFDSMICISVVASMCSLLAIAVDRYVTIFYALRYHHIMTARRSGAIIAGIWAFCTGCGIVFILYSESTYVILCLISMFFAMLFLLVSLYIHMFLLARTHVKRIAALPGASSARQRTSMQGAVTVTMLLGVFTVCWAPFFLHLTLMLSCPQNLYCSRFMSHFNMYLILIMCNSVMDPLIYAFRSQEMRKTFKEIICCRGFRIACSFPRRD

[2] = Pharmacokinetic parameter F studied in dog; assay type: ADME, organism-based, Canis lupus familiaris; details: in vivo
In short: (§2)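 Beagle dogs were dosed with a solution in EtOH/PEG/water (1:4:5), 0.5 mg iv and 2.0 mg/kg po. F, clearance, Vdss, t1/2 and tmax were derived from these doses.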

[3] = Pharmacokinetic parameter F studied in rat; assay type: ADME, organism-based; details: in vivo
In short: (§3)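 Sprague–Dawley rats were dosed with a EtOH/PEG/water (1:4:5) solution, 1 mg/kg iv and 4 mg/kg po. F, clearance, Vdss and t1/2 were derived from these doses.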

[4] = Pharmacokinetic parameter hal life studied in dog; assay type: ADME, organism-based, Canis lupus familiaris; details: in vivo; in short: as §2
[5] = Pharmacokinetic parameter hal life studied in rat; assay type: ADME, organism-based; details: in vivo; in short: as §3
[6] = Pharmacokinetic parameter Cl(clearance) studied in dog; assay type: ADME, organism-based, Canis lupus familiaris; details: in vivo; in short: as §2
[7] = Pharmacokinetic parameter Cl(clearance) studied in rat; assay type: ADME, organism-based; details: in vivo; in short: as §3
[8] = Pharmacokinetic parameter Vdss studied in dog; assay type: ADME, organism-based, Canis lupus familiaris; details: in vivo, read-out: Vdss; in short: as §2
[9] = Pharmacokinetic parameter Vdss studied in rat; assay type: ADME, organism-based; details: in vivo, read-out: Vdss; in short: as §3
[10] = Pharmacokinetic parameter max half life studied in dog; assay type: ADME, organism-based, Canis lupus familiaris; details: in vivo; in short: as §2

Row | IC50 [1] | IC50 (Melanocortin receptor 3) | IC50 (Melanocortin receptor 4) | IC50 (Melanocortin receptor 5) | bioavailability [2] | bioavailability [3] | half-life [4] | half-life [5] | clearance [6] | clearance [7] | Vd [8] | Vd [9] | Tmax [10] | SMILES
1 | 1.4 µM | 0.083 µM | 0.0019 µM | 0.034 µM |  |  |  |  |  |  |  |  |  | CC(C)(C)NC(=O)C1(C2CCCCC2)CCN(C(=O)[C@@H](Cc2ccc(Cl)cc2)NC(=O)C2Cc3ccccc3C2N)CC1 (some centres undefined)
2 | 0.53 µM | 0.12 µM | 0.00037 µM | 0.064 µM | 42% | 11% | 3.4 h | 2 h | 0.66 L/h/kg | 2.1 L/h/kg | 2.9 L/kg | 3.9 L/kg | 2 h | CC(C)(C)NC(=O)C1(C2CCCCC2)CCN(C(=O)[C@@H](Cc2ccc(Cl)cc2)NC(=O)[C@H]2CCc3ccccc3[C@H]2N)CC1
3 | 0.22 µM | 0.097 µM | 0.0011 µM | 0.054 µM |  |  |  |  |  |  |  |  |  | CC(C)(C)NC(=O)C1(C2CCCCC2)CCN(C(=O)[C@@H](Cc2ccc(Cl)cc2)NC(=O)C2CCCc3ccccc3C2N)CC1 (some centres undefined)
4 | 0.62 µM | 0.17 µM | 0.0011 µM | 0.031 µM |  |  |  |  |  |  |  |  |  | CC(C)(C)NC(=O)C1(C2CCCCC2)CCN(C(=O)[C@@H](Cc2ccc(Cl)cc2)NC(=O)[C@H]2CCc3ccccc3[C@@]2(C)N)CC1
5 | 0.98 µM | 0.032 µM | 0.00077 µM | 0.024 µM |  |  |  |  |  |  |  |  |  | CC(C)(C)NC(=O)C1(C2CCCCC2)CCN(C(=O)[C@@H](Cc2ccc(Cl)cc2)NC(=O)[C@@H]2CCc3ccccc3[C@@H]2N)CC1
